Reference: ChEMBL document CHEMBL1944533, “Synthesis and evaluation of anti-tubercular and antibacterial activities of new 4-(2,6-dichlorobenzyloxy)phenyl thiazole, oxazole and imidazole derivatives. Part 2” (2012)
In brackets after ≈: the same amount, converted by molar mass.

Columns and labels:
Assay type in all cases: functional
[1] = test system: Streptococcus pneumoniae; assay: Antibacterial activity against Streptococcus pneumoniae clinical isolate after 16 to 20 hrs by two fold agar dilution method
Procedure, shortened: (§1)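 Two-fold dilutions of test compounds and reference antibiotics made in molten Mueller-Hinton agar held at 37 °C, final range […]; drug-free medium as control. Plates spot-inoculated with culture containing 10⁴ CFU/mL of each clinical isolate, incubated at 37 °C; MIC read as lowest inhibiting concentration.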

[2] = test system: Streptococcus pneumoniae; assay: Antibacterial activity against pencillin-resistant Streptococcus pneumoniae after 16 to 20 hrs by two fold agar dilution method; procedure, shortened: as §1
[3] = test system: Staphylococcus aureus; assay: Antibacterial activity against Staphylococcus aureus clinical isolate after 16 to 20 hrs by two fold agar dilution method; procedure, shortened: as §1
[4] = test system: Mycobacterium tuberculosis; assay: Antitubercular activity against Mycobacterium tuberculosis H37Rv after 16 to 24 hrs by microplate alamar blue assay
Procedure, shortened: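 DMSO stocks (12.8 mM) two-fold diluted in Middlebrook 7H12 medium (7H9 with casitone, palmitic acid, BSA, catalase); final concentrations 128 down to 0.5. H37Rv inoculum 2 × 10⁵ cfu/mL added, 37 °C for 7 days, then Tween 80 plus Alamar Blue, further 16–24 h. Fluorescence ex 530/em 590 nm; MIC = lowest concentration giving ≥90% fluorescence reduction versus replicate bacteria-only controls.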

[5] = test system: Escherichia coli; assay: Antibacterial activity against Escherichia coli clinical isolate after 16 to 20 hrs by two fold agar dilution method; procedure, shortened: as §1

Molecule	MIC [1] [µM]	MIC [2] [µM]	MIC [3] [µM]	MIC [4] [µM]	MIC [5] [µM]
CCOC(=O)c1sc(NC(=O)c2ccccc2)nc1-c1ccc(OCc2c(Cl)cccc2Cl)cc1	≤ 0.119	> 128	> 128	61.2 (≈ 32.3 µg/mL)	> 128
O=[N+]([O-])c1cn2c(n1)OC[C@@H](OCc1ccc(OC(F)(F)F)cc1)C2 [PRETOMANID]				0.44 (≈ 0.158 µg/mL)	
C=CC(=O)Nc1nc(-c2ccc(OCc3c(Cl)cccc3Cl)cc2)c(C(=O)OCC)s1	≤ 0.131	> 128	> 128	7.2 (≈ 3.44 µg/mL)	> 128
CCOC(=O)c1ncn(-c2ccc(OCc3c(Cl)cccc3Cl)cc2)c1NC(=O)c1ccc(Cl)cc1				> 128	
CCCC(=O)Nc1nc(-c2ccc(OCc3c(Cl)cccc3Cl)cc2)c(C(=O)O)s1	≤ 0.134	> 128	> 128	> 128	> 128
COc1c(N2C[C@@H]3CCCN[C@@H]3C2)c(F)cc2c(=O)c(C(=O)O)cn(C3CC3)c12 [MOXIFLOXACIN]				0.5 (≈ 0.201 µg/mL)	
COc1ccc(C(=O)Nc2nc(-c3ccc(OCc4c(Cl)cccc4Cl)cc3)c(C(=O)O)s2)cc1	≤ 0.118	> 128	> 128	> 128	> 128
O=C(Nc1nc(-c2ccc(OCc3c(Cl)cccc3Cl)cc2)c(C(=O)O)s1)c1ccccc1	≤ 0.125	> 128	> 128	> 128	> 128
O=C(Nc1nc(-c2ccc(OCc3c(Cl)cccc3Cl)cc2)c(C(=O)O)s1)c1ccc(Cl)cc1Cl	> 128	> 128	> 128	45.5 (≈ 25.9 µg/mL)	> 128
CCOC(=O)c1sc(NC(=O)c2ccc(Cl)cc2)nc1-c1ccc(OCc2c(Cl)cccc2Cl)cc1	7.12 (≈ 4 µg/mL)	> 128	> 128	1 (≈ 0.562 µg/mL)	> 128
CCOC(=O)c1sc(NC(=O)c2ccc(Cl)cc2Cl)nc1-c1ccc(OCc2c(Cl)cccc2Cl)cc1	> 128	> 128	> 128	25.4 (≈ 15.1 µg/mL)	> 128
O=C(Nc1c(C(=O)O)ncn1-c1ccc(OCc2c(Cl)cccc2Cl)cc1)c1ccc(Cl)cc1				> 128	
CCCC(=O)Nc1nc(-c2ccc(OCc3c(Cl)cccc3Cl)cc2)c(C(=O)OCC)s1	≤ 0.127	> 128	> 128	60.8 (≈ 30 µg/mL)	> 128
O=C(Nc1oc(-c2ccc(OCc3c(Cl)cccc3Cl)cc2)nc1C(=O)O)c1ccc(Cl)cc1				> 128	
GENTAMICIN	6.9	6.9	6.9		0.43
CCOC(=O)c1sc(NC(=O)c2ccc(OC)cc2)nc1-c1ccc(OCc2c(Cl)cccc2Cl)cc1	≤ 0.112	> 128	> 128	7.6 (≈ 4.24 µg/mL)	> 128
CC1(C)S[C@@H]2[C@H](NC(=O)[C@H](N)c3ccccc3)C(=O)N2[C@H]1C(=O)O [AMPICILLIN]	0.168 (≈ 0.0587 µg/mL)	10.8 (≈ 3.77 µg/mL)	2.7 (≈ 0.943 µg/mL)		10.8 (≈ 3.77 µg/mL)
NNC(=O)c1ccncc1 [ISONIAZID]				0.81 (≈ 0.111 µg/mL)	
CCOC(=O)c1nc(-c2ccc(OCc3c(Cl)cccc3Cl)cc2)oc1NC(=O)c1ccc(Cl)cc1				> 128	
O=C(Nc1nc(-c2ccc(OCc3c(Cl)cccc3Cl)cc2)c(C(=O)O)s1)c1ccc(Cl)cc1	≤ 0.117	> 128	> 128	> 128	> 128
